Assay results as given in ChEMBL document CHEMBL1135680, “Use of ab initio calculations to predict the biological potency of carboxylesterase inhibitors” (J Med Chem, 2002).

Legend:
[1] = target: T1, Acylcarnitine hydrolase (Mus musculus, UniProt Q91WG0); experiment: Inhibition of carboxylesterase in murine liver microsomes.; design: species or system Microsome
T1 sequence (Q91WG0 whole entry): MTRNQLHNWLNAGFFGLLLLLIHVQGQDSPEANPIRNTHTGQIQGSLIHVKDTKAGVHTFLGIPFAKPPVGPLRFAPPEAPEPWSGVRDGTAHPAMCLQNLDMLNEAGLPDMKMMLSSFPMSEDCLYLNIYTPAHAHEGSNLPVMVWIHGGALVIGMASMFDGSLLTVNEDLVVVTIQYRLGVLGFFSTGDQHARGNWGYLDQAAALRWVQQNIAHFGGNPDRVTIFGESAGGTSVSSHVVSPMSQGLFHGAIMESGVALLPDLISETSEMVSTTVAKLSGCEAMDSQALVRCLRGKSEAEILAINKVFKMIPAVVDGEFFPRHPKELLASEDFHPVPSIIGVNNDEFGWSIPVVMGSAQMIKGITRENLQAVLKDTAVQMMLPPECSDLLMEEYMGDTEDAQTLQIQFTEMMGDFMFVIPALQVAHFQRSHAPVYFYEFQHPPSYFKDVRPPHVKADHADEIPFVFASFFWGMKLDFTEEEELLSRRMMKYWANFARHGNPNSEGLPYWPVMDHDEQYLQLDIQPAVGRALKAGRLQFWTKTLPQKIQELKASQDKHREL
Procedure, shortened: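 Liver microsomes from male Swiss-Webster mice (differential centrifugation, 100000g pellets), solubilized in 1% n-octyl-β-D-glucopyranoside, then dialyzed 48 h at 4 °C to remove it; 0.88 μg protein per well. Assay in 0.1 M sodium phosphate pH 7.4 at 30 °C: 5 min inhibitor preincubation (ethanol ≤1%), 0.5 mM p-nitrophenyl acetate, 405 nm.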

[2] = target: T2, Liver carboxylesterase (Sus scrofa, UniProt Q29550); experiment: In vitro inhibition of porcine carboxylesterase.
T2 sequence (Q29550 whole entry): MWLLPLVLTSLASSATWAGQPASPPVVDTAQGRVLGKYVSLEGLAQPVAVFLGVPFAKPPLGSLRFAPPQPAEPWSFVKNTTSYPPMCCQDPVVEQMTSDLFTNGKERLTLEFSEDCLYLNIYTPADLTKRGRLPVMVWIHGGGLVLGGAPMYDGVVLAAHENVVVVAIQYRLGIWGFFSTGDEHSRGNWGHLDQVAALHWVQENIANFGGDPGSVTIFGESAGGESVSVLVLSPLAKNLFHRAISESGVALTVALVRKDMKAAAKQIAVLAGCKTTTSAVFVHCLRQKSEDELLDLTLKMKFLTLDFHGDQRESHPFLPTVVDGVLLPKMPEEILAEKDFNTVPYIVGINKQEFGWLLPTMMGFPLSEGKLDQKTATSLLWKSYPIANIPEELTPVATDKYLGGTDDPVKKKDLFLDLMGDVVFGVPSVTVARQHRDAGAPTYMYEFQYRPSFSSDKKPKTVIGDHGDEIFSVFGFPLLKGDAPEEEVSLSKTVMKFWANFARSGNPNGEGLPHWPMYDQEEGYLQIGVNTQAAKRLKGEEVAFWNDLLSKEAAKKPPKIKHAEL

[3] = target: T3, Cocaine esterase (Homo sapiens, UniProt O00748); experiment: In vitro inhibition of carboxylesterase in human liver microsomes.; design: species or system Microsome
T3 sequence (O00748 whole entry): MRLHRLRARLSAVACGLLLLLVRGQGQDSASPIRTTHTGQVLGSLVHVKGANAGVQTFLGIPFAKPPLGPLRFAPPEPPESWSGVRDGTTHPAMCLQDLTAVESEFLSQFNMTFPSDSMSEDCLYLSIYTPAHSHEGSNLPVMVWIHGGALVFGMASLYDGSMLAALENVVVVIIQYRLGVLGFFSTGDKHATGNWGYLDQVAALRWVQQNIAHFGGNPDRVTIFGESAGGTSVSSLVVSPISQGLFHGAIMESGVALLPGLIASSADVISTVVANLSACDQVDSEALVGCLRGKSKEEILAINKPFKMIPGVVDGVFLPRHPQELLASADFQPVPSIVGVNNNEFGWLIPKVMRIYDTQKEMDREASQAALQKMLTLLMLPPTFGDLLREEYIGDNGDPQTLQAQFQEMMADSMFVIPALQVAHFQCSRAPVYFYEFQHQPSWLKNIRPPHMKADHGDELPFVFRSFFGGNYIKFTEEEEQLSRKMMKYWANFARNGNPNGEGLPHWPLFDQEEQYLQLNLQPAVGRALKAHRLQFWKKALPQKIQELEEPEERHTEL

IC50 [1] [µM] | IC50 [2] [µM] | -Log IC50 [3] | SMILES
14800 | 6460 | – | CCCCCC/C=C/C(=O)C(F)(F)F
479 | 110 | – | CCCCCCS(=O)(=O)CC(C)=O
44.7 | 24.5 | 5.3 | CCCCCCCCC(=O)C(F)F
38 | 21.4 | 5.36 | CCCCCCCCC(=O)C(F)(F)F
0.162 | 0.115 | – | CCCCCCCC(F)(F)C(=O)C(F)(F)F
0.0224 | 0.017 | – | CCCCCCNCC(=O)C(F)(F)F
955 | 977 | – | CCCCCCSCC(C)=O
427 | 257 | – | CCCCCCOCC(C)=O
0.447 | 0.17 | 6.51 | CCCCCC[S+]([O-])CC(=O)C(F)(F)F (stereo not given)
0.447 | 0.676 | – | CCCCCCS(=O)(=O)CC(=O)C(F)(F)F
2040 | 955 | – | CCCCCCC#CC(=O)C(F)(F)F
0.12 | 0.0437 | – | CCCCCCOCC(=O)C(F)(F)F
0.0126 | 0.00832 | – | CCCCCCSCC(=O)C(F)(F)F
– | 67600 | – | CCCCCCCCC(C)=O [2-DECANONE]

SMILES | IC50 [1] [µM] | IC50 [2] [µM] | -Log IC50 [3]
CCCCCC[Se]CC(C)=O | 302 | 155 | –
CCCCCC[Se](=O)CC(C)=O (stereo not given) | 15.8 | 9.33 | 5.69
CCCCCC[Se](=O)(=O)CC(C)=O | 112 | – | –
CCCCCC[Se]CC(=O)C(F)(F)F | 0.575 | 0.38 | –
CCCCCCCCC(=O)CF | 1780 | 851 | 3.85
CCCCCC[Se](=O)(=O)CC(=O)C(F)(F)F | 0.0132 | 0.0105 | –
CCCCCC[Se](=O)CC(=O)C(F)(F)F (stereo not given) | 0.000501 | 0.000457 | –
